Experimental data reported in ChEMBL document CHEMBL1932969, “Acyl derivatives of boswellic acids as inhibitors of NF-κB and STATs” (Bioorg Med Chem Lett, 2012).

How the values were obtained:
Assay type in all cases: functional
DU-145 = assay: Anticancer activity against human DU145 cells assessed as growth inhibition at 50 uM after 48 hrs by SRB assay; conditions: DU-145, 48 h, read-out: GI
How it was run: (§1)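 Cells exposed to test compounds at 50 µM for 48 h. Read-out is percent growth inhibition, with SEM given. 5-Fluorouracil and adriamycin serve as reference agents.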

HT-29 = assay: Anticancer activity against human HT-29 cells assessed as growth inhibition at 50 uM after 48 hrs by SRB assay; conditions: HT-29, 48 h, read-out: GI; how it was run: as §1
COLO 205 = assay: Anticancer activity against human COLO205 cells assessed as growth inhibition at 50 uM after 48 hrs by SRB assay; conditions: COLO 205, 48 h, read-out: GI; how it was run: as §1
HEp-2 = assay: Anticancer activity against human Hep2 cells assessed as growth inhibition at 50 uM after 48 hrs by SRB assay; conditions: HEp-2, 48 h, read-out: GI; how it was run: as §1
SW-620 = assay: Anticancer activity against human SW620 cells assessed as growth inhibition at 50 uM after 48 hrs by SRB assay; conditions: SW-620, 48 h, read-out: GI; how it was run: as §1
PC-3 = assay: Anticancer activity against human PC3 cells assessed as growth inhibition at 50 uM after 48 hrs by SRB assay; conditions: PC-3, 48 h, read-out: GI; how it was run: as §1

Row | Compound | inhibition of growth at 50 µM (DU-145) | inhibition of growth at 50 µM (HT-29) | inhibition of growth at 50 µM (COLO 205) | inhibition of growth at 50 µM (HEp-2) | inhibition of growth at 50 µM (SW-620) | inhibition of growth at 50 µM (PC-3)
1 | COC(=O)[C@@]1(C)[C@H](O)CC[C@@]2(C)[C@H]1CC[C@]1(C)[C@@H]2C(=O)C=C2[C@@H]3[C@@H](C)[C@H](C)CC[C@]3(C)CC[C@]21C | 65% | 67% | 70% | 50% | 67% | 87%
2 | C[C@H]1[C@H](C)CC[C@]2(C)CC[C@]3(C)C(=CC(=O)[C@@H]4[C@@]5(C)CC[C@@H](OC(=O)CCC(=O)O)[C@](C)(C(=O)O)[C@@H]5CC[C@]43C)[C@H]12 | 51% | 5% | 2% | 6% | 4% | 38%
3 | C[C@H]1[C@H](C)CC[C@]2(C)CC[C@]3(C)C(=CC[C@@H]4[C@@]5(C)CC[C@@H](OC(=O)CCC(=O)O)[C@](C)(C(=O)O)[C@@H]5CC[C@]43C)[C@H]12 | 93% | 72% | 88% | 55% | 67% | 90%
4 | CCCC(=O)O[C@H]1CC[C@@]2(C)[C@@H](CC[C@]3(C)[C@@H]2CC=C2[C@@H]4[C@@H](C)[C@H](C)CC[C@]4(C)CC[C@]23C)[C@@]1(C)C(=O)O | 89% | 57% | 67% | 63% | 79% | 83%
5 | COc1cccc2c1C(=O)c1c(O)c3c(c(O)c1C2=O)C[C@@](O)(C(=O)CO)C[C@@H]3O[C@H]1C[C@H](N)[C@H](O)[C@H](C)O1 [DOXORUBICIN] | 90% | 88% | 81% | 64% | 72% | 86%
6 | CC(=O)O[C@@H]1CC[C@@]2(C)[C@@H](CC[C@]3(C)[C@@H]2C(=O)C=C2[C@@H]4[C@@H](C)[C@H](C)CC[C@]4(C)CC[C@]23C)[C@@]1(C)C(=O)O [AKBA] | 85% | 88% | 85% | 59% | 88% | 76%
7 | CCC(=O)O[C@H]1CC[C@@]2(C)[C@@H](CC[C@]3(C)[C@@H]2C(=O)C=C2[C@@H]4[C@@H](C)[C@H](C)CC[C@]4(C)CC[C@]23C)[C@@]1(C)C(=O)O | 89% | 64% | 83% | 63% | 72% | 96%
8 | C[C@H]1[C@H](C)CC[C@]2(C)CC[C@]3(C)C(=CC(=O)[C@@H]4[C@@]5(C)CC[C@@H](OC=O)[C@](C)(C(=O)O)[C@@H]5CC[C@]43C)[C@H]12 | 83% | 63% | 73% | 54% | 69% | 95%
9 | COC(=O)[C@@]1(C)C(=O)CC[C@]2(C)[C@H]3C(=O)C=C4[C@@H]5[C@@H](C)[C@H](C)CC[C@]5(C)CC[C@@]4(C)[C@]3(C)CC[C@@H]12 | 23% | 17% | 30% | 10% | 11% | 3%
10 | COC(=O)[C@@]1(C)C(=O)CC[C@]2(C)[C@H]3CC=C4[C@@H]5[C@@H](C)[C@H](C)CC[C@]5(C)CC[C@@]4(C)[C@]3(C)CC[C@@H]12 | 50% | 33% | 34% | 7% | 34% | 44%
11 | C[C@H]1[C@H](C)CC[C@]2(C)CC[C@]3(C)C(=CC[C@@H]4[C@@]5(C)CC[C@H](OC(=O)CCC(=O)O)[C@](C)(C(=O)O)[C@@H]5CC[C@]43C)[C@H]12 | 48% | 13% | 19% | 11% | 5% | 35%
12 | CC(=O)O[C@H]1CC[C@@]2(C)[C@@H](CC[C@]3(C)[C@@H]2C(=O)C=C2[C@@H]4[C@@H](C)[C@H](C)CC[C@]4(C)CC[C@]23C)[C@@]1(C)C(=O)O | 83% | 44% | 54% | 47% | 44% | 62%
